Measurements taken from ChEMBL document CHEMBL1124262, “Cardiotonic agents. Synthesis and inotropic activity of a series of isoquinolin-3-ol derivatives” (J Med Chem, 1988).

How the values were obtained:
Canis familiaris [1] = assay: Change in heart rate of anaesthetized, open chest dogs following 0.875 mg/kg i.v. administration.; type: functional, Canis lupus familiaris; conditions: route intravenous
Summary of the method: (§1)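 Anesthetized open-chest dogs, one drug per animal. Compound is in DMF diluted to 10% in saline, or given as the HCl salt in saline. It is infused into the femoral vein by pump at 0.58-2.2 mL/min in 3-4 stepwise cumulative doses, each over 5 min after the prior peak. Readings are CF by right-ventricle strain gauge, dP/dtmax by Millar LV catheter, HR by cardiotachometer and MAP from femoral artery, as % change from predrug control.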

Canis familiaris [2] = assay: Percent change in left ventricular pressure (dP/dtmax) in anesthetized dog after iv administration at 1.875 mg/kg; type: functional, Canis lupus familiaris, Heart left ventricle; summary of the method: as §1
Canis familiaris [3] = assay: Percent increase in contractile force (CF) in anesthetized open-chest dogs iv administration of 1.875 mg/kg; type: functional, Canis lupus familiaris
Summary of the method: (§2)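 Anesthetized open-chest dogs. After a right thoracotomy, contractile force was recorded by a Walton Brodie strain gauge sutured to the right ventricle at 100 g baseline tension. Compound was given iv by infusion pump into a femoral vein, one drug per animal, in three to four stepwise increasing doses. Each dose ran over 5 min, starting once the previous dose's effect peaked. Values are % increase over predrug control vs cumulative mg/kg dose.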

Canis familiaris [4] = assay: Percent change in mean arterial blood pressure (MAP) in anesthetized open chest dogs iv administration at 1.875 mg/kg; type: functional, Canis lupus familiaris; summary of the method: as §1
Canis familiaris [5] = assay: Percent change in heart rate (HR) in anesthetized open chest dogs after a iv dose of 0.05 mg/kg; type: functional, Canis lupus familiaris; summary of the method: as §1
Canis familiaris [6] = assay: 50% increase in contractile force in one to three anesthetized dogs administered intravenously; type: functional; conditions: Canis lupus familiaris, iv
Summary of the method: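 Anesthetized dogs (one to three). Compound is infused iv in three to four stepwise increasing doses, each over 5 min once the previous effect has peaked. Contractile force is recorded with a Walton Brodie strain gauge on the right ventricle. The dose (μg/kg) giving a 50% rise over control CF is read from the dose-response curve, graphically (n < 3) or by linear regression (n ≥ 3).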

Canis familiaris [7] = assay: Percent increase in contractile force (CF) in anesthetized open-chest dogs iv administration of 0.050 mg/kg; type: functional, Canis lupus familiaris; conditions: dose 0.05 mg/kg; summary of the method: as §1
Canis familiaris [8] = assay: Percent change in mean arterial blood pressure (MAP) in anesthetized open chest dogs iv administration at 0.050 mg/kg; type: functional, Canis lupus familiaris; conditions: dose 0.05 mg/kg; summary of the method: as §1
Canis familiaris [9] = assay: Percent change in left ventricular pressure (dP/dtmax) in anesthetized dog after iv administration at 0.05 mg/kg; type: functional, Canis lupus familiaris, Heart left ventricle; summary of the method: as §1
Phosphodiesterase 3 = Phosphodiesterase 3 (Homo sapiens, UniProt Q14432+Q13370); assay: Inhibition of phosphodiesterase fraction III in anesthetized open chest dogs; type: functional, Canis lupus familiaris; conditions: target entry is the homologue from another species
Summary of the method: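 Enzyme is dog heart PDE-III, the third DEAE-cellulose fraction eluted at 800 mM sodium acetate. Compounds are tested at 0.01–1000 μM with 0.25 μM cAMP containing [³H]cAMP, in 0.05 M Tris-HCl pH 7.4 with 5 mM MgCl2. The reaction is stopped by heat, then snake venom converts product to adenosine. [³H]adenosine is counted by scintillation after Dowex separation. IC50 comes from ≥2 determinations, each in duplicate.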

Canis familiaris [10] = assay: Change in heart contractile force of anaesthetized, open chest dogs following 0.875 mg/kg i.v. administration.; type: functional, Canis lupus familiaris; conditions: route intravenous; summary of the method: as §1
Canis familiaris [11] = assay: Percent change in mean arterial blood pressure (MAP) in anesthetized open chest dogs iv administration at 0.8750 mg/kg; type: functional, Canis lupus familiaris; conditions: dose 0.875 mg/kg; summary of the method: as §1
Canis familiaris [12] = assay: Change in left ventricular pressure of anaesthetized, open chest dogs following 0.875 mg/kg i.v. administration.; type: functional, Canis lupus familiaris, Heart left ventricle; conditions: route intravenous; summary of the method: as §1
Canis familiaris [13] = assay: Percent change in heart rate (HR) in anesthetized open chest dogs after a iv dose of 1.875 mg/kg; type: functional, Canis lupus familiaris; summary of the method: as §1
Canis familiaris [14] = assay: Percent change in mean arterial blood pressure (MAP) in anesthetized open chest dogs iv administration at 0.875 mg/kg; type: functional, Canis lupus familiaris; summary of the method: as §1
Canis familiaris [15] = assay: Percent change in heart rate (HR) in anesthetized open chest dogs after a iv dose of 0.375 mg/kg; type: functional, Canis lupus familiaris; summary of the method: as §1
Canis familiaris [16] = assay: Percent increase in contractile force (CF) in anesthetized open-chest dogs iv administration of 0.375 mg/kg; type: functional, Canis lupus familiaris; summary of the method: as §2
Canis familiaris [17] = assay: Percent change in mean arterial blood pressure (MAP) in anesthetized open chest dogs iv administration at 0.3750 mg/kg; type: functional, Canis lupus familiaris; conditions: dose 0.375 mg/kg; summary of the method: as §1
Canis familiaris [18] = assay: Percent change in left ventricular pressure (dP/dtmax) in anesthetized dog after iv administration at 0.375 mg/kg; type: functional, Canis lupus familiaris, Heart left ventricle; summary of the method: as §1

| Compound | Change (Canis familiaris [1]) | Increase (Canis familiaris [10]) | Change (Canis familiaris [11]) | Increase (Canis familiaris [12]) | further results |
| --- | --- | --- | --- | --- | --- |
| CCCc1nc(O)c(CCC(=O)OC)c2cc(OC)c(OC)cc12 | 2% |  |  |  | Increase (Canis familiaris [2]): 19%; Increase (Canis familiaris [3]): 17%; Change (Canis familiaris [4]): -4% |
| COc1cc2c(C)nc(O)c(C(C)C)c2cc1OC |  |  |  |  | Change (Canis familiaris [5]): 6%; ED50 (Canis familiaris [6]): 0.025 mg/kg; Increase (Canis familiaris [7]): 76%; Change (Canis familiaris [8]): -5%; Increase (Canis familiaris [9]): 54%; IC50 (Phosphodiesterase 3): 7 µM |
| COC(=O)Cc1c(O)nc(C)c2cc(OC)c(OC)cc12 | 6% | 42% | -1% | 28% |  |
| COC(=O)CCc1c(O)ncc2cc3c(cc12)OCO3 |  |  |  |  | Change (Canis familiaris [13]): 6%; Increase (Canis familiaris [2]): 28%; Increase (Canis familiaris [3]): 26%; Change (Canis familiaris [4]): 0% |
| CCOc1cc2c(C)nc(O)c(CC)c2cc1OC | 26% | 118% | -46% | 6% | ED50 (Canis familiaris [6]): 0.02 mg/kg; IC50 (Phosphodiesterase 3): 2 µM |
| COC(=O)CCc1c(O)ncc2cc(OC)c(OC)cc12 | 7% | 53% | -4% | 24% |  |
| COc1cc2c(C)nc(O)c(CCC(=O)O)c2cc1OC |  |  |  |  | Change (Canis familiaris [13]): 5%; Increase (Canis familiaris [2]): 42%; Increase (Canis familiaris [3]): 75%; Change (Canis familiaris [4]): -3% |
| COc1cc2cc(O)nc(C)c2c(OC)c1OC | 13% | 76% |  | 45% | Change (Canis familiaris [14]): -2% |
| COc1cc2c(C)nc(O)c(CC(C)C)c2cc1OC |  |  |  |  | Change (Canis familiaris [13]): 10%; Increase (Canis familiaris [2]): 25%; Increase (Canis familiaris [3]): 39%; Change (Canis familiaris [4]): -6% |
| CCOc1cc2cc(O)nc(C)c2cc1OCC | 15% | 84% | -11% | 42% |  |
| CCOc1cc2c(C)nc(O)cc2cc1OC | 22% | 197% |  | 88% | Change (Canis familiaris [14]): -10% |
| CCOC(=O)CCc1c(O)nc(C)c2cc(OC)c(OC)cc12 | 8% | 60% | -4% | 20% |  |
| COc1ccc2cc(O)nc(C)c2c1 | 19% | 114% | -18% | 87% |  |
| CCCCOc1cc2c(C)nc(O)cc2cc1OC | 26% | 182% | -18% | 58% | ED50 (Canis familiaris [6]): 0.13 mg/kg; IC50 (Phosphodiesterase 3): 37 µM |
| Br.COc1cc2c(C)nc(O)c(Br)c2cc1OC | 26% | 128% | -40% | 25% | ED50 (Canis familiaris [6]): 0.185 mg/kg; IC50 (Phosphodiesterase 3): 10 µM |
| COc1cc2c(C)nc(O)c(CCC(=O)OC(C)C)c2cc1OC |  |  |  |  | Change (Canis familiaris [13]): 3%; Increase (Canis familiaris [2]): 15%; Increase (Canis familiaris [3]): 22%; Change (Canis familiaris [4]): -6% |
| COC(=O)Oc1cc2cc(OC)c(OC)cc2c(C)n1 |  |  |  |  | Change (Canis familiaris [15]): 19%; Increase (Canis familiaris [16]): 119%; Change (Canis familiaris [17]): -8%; Increase (Canis familiaris [18]): 66% |
